Consider four molecules from PMC7591420 (Targeted Oncology, 2020).

Where two headings read alike, the source gives them in different places.

One series concerns patients. The note with it: cited from earlier work.
The nature of series [1]: Plasma pharmacokinetics of copanlisib. Type of series: in vivo, human. The note with it: for Cmax / AUC(0-t): human, plasma, intravenous, cycle 1 day 1, copanlisib alone, geometric mean (% CV); for AUC(0-t): AUC(0–25).
For series [2] the following is noted: copanlisib 0.4 mg/kg as monotherapy; cited from earlier work.
For series [3], the system named is patients with advanced solid tumors. The format is in vivo, human. The note with it: all cohorts. In short, it runs like this:
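Open-label, non-randomized multicenter escalation plus expansion, 28-day cycles. PI3K inhibitor 0.2–0.8 mg/kg IV over 1 h on days 1, 8, 15 or 1, 8, 15, 22 (max 65 mg); MEK inhibitor 30–50 mg BID orally, continuous from day 4 or 4 days on/3 off from day 6. DLTs assessed in cycle 1; adverse events graded by NCI CTCAE v4.0.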

Series [4] relates to patients with solid tumors. The note with it: intravenous monotherapy; cited from earlier work.
Series [5] can be described thus: Plasma pharmacokinetics of refametinib. Type of series: in vivo, human. The note with it: for AUC(0-t) / Cmax: human, plasma, oral, cycle 1 day 14, refametinib alone, geometric mean (% CV); for AUC(0-t): AUC(0–8).
Series [6] deals with patients with advanced cancer. The conditions noted are these: cited from earlier work.
Where [7] appears, read: 0.4 mg/kg, cohort 2C: copanlisib 0.4 mg/kg weekly, refametinib 30 mg BID.
[8] abbreviates: 0.4 mg/kg, expansion cohort: copanlisib 0.4 mg/kg weekly, refametinib 30 mg BID.
[9] abbreviates: 30 mg, cohort 2C: copanlisib 0.4 mg/kg weekly, refametinib 30 mg BID.
The mark [10] stands for this setting: 30 mg, expansion cohort: copanlisib 0.4 mg/kg weekly, refametinib 30 mg BID.

As for `O=C(NOCCO)c1cc(CN2OCCCC2=O)c(F)c(F)c1Nc1ccc(I)cc1F` [RO4987655], the “incidence of ophthalmologic toxicities” value in the series on patients is given as 27%.
With `COc1c(OCCCN2CCOCC2)ccc2c1N=C(NC(=O)c1cnc(N)nc1)N1CCN=C21` [copanlisib], the peak concentration (Cmax) in series [1] (0.2 mg/kg, cohort 1: copanlisib 0.2 mg/kg 3 weeks on/1 week off, refametinib 30 mg BID) was 126 ng/mL; in series [1] (setting [7]) it was 241 ng/mL; in series [1] (setting [8]), 312 ng/mL; in series [1] (cohort 2) it was 189 ng/mL. Moreover, the AUC(0-t) in series [1] (setting [7]) turned out to be 725 ng·h/mL; in series [1] (setting [8]), 890 ng·h/mL. Besides, the “median time of Cmax, range over cohorts” value in series [1] (single infusion 0.2–0.8 mg/kg, cycle 1, day 1) is 0.50 to 1.03 h. In addition, the “copanlisib Cmax and AUC(0–25), day 1 (alone) versus day 15 (with refametinib)” value in series [1] (within each cohort) is “comparable between day 1 and day 15”. Moreover, the “activity of 0.4 mg/kg versus 0.8 mg/kg” value in series [2] is given as “less active than 0.8 mg/kg”. Also, the “Patients with dose modifications attributed to copanlisib-related TEAEs” value in series [3] (N = 64) is recorded as 39.1%. Moreover, the “Patients with TEAEs considered related to copanlisib” value in series [3] (N = 64, given with refametinib) is reported as 93.8%. The “maximum tolerated dose (MTD), single agent” value in series [4] is recorded as 0.8 mg/kg.
Consider `COc1cc(F)c(F)c(Nc2ccc(I)cc2F)c1NS(=O)(=O)C1(C[C@H](O)CO)CC1` [refametinib], for which the AUC(0-t) in series [5] (30 mg, cohort 1: copanlisib 0.2 mg/kg 3 weeks on/1 week off, refametinib 30 mg BID) is 2510 ng·h/mL; in series [5] (30 mg, cohort 2B: copanlisib 0.6 mg/kg 3 weeks on/1 week off, refametinib 30 mg BID), 3750 ng·h/mL; in series [5] (setting [9]), 4770 ng·h/mL; in series [5] (30 mg, cohort 3A: copanlisib 0.8 mg/kg 3 weeks on/1 week off, refametinib 30 mg BID), 4530 ng·h/mL; in series [5] (setting [10]), 5310 ng·h/mL; in series [5] (cohort 2), 5110 ng·h/mL. The Cmax was determined as 873 ng/mL in series [5] (setting [9]), 845 ng/mL in series [5] (setting [10]) and 943 ng/mL in series [5] (cohort 2). Moreover, the “median time of Cmax, range over cohorts” value in series [5] (multiple doses of refametinib 30 mg or 50 mg BID) fell in the range of 1.50 to 4.00 h. The “Patients with dose modifications attributed to refametinib-related TEAEs” value in series [3] (N = 64) is reported as 53.1%. Besides, in series [3] (N = 64, given with copanlisib), the “Patients with TEAEs considered related to refametinib” value was determined as 95.3%. Further, the “MTD, single agent” value in series [6] (oral, twice daily (BID), monotherapy) is on record as 50 mg. In series [6] (refametinib monotherapy), the partial response rate is recorded as 2%. Besides, the stable disease in series [6] (refametinib monotherapy) was 16%.
For the molecule `CC(=O)Nc1cccc(-n2c(=O)n(C3CC3)c(=O)c3c(Nc4ccc(I)cc4F)n(C)c(=O)c(C)c32)c1` [trametinib], in the series on patients (all-cause), the “incidence of ophthalmologic toxicities” value is given as 19%.
